Laboratory results: ChEMBL document CHEMBL1132718, “Design and synthesis of imidazoline derivatives active on glucose homeostasis in a rat model of type II diabetes. 2. Syntheses and biological activities of 1,4-dialkyl-, 1,4-dibenzyl, and 1-benzyl-4-alkyl-2-(4',5'-dihydro-1'H-imidazol-2'-yl)piperazines and isosteric analogues of imidazoline” (J Med Chem, 1999)

Key:
[1] = test system: Rattus norvegicus; assay: Percent of variation of glycemia value 30 mins after glucose administration by intraperitoneal dose of 100 uM/Kg to STZ rats compared to untreated rats; type: functional; design: unit: %
Summary of the method: (§1)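 STZ-diabetic rats: 3-month-old male Wistar (250 g) given streptozotocin 35 mg/kg iv. Single ip dose of 100 µmol/kg, then iv glucose 0.5 g/kg for IVGTT. Read-outs: ΔG (glycemia increment over baseline integrated over 30 min), G30 (glycemia at 30 min), K (disappearance rate 5–30 min). Expressed as percent variation versus untreated STZ rats, normalized to nondiabetic controls; 4–8 rats per compound, ±SEM.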

[2] = test system: Rattus norvegicus; assay: Rate of glucose disappearance between 5 and 30 min after glucose administration with an intraperitoneal administration of 100 (umol/kg) to STZ rats; type: functional, organism-based
Summary of the method: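 Three-month-old male Wistar rats (250 g) made diabetic with streptozotocin 35 mg/kg iv. Single ip dose of 100 µmol/kg, then IVGTT with glucose 0.5 g/kg iv. K is the rate of glucose disappearance between 5 and 30 min after the glucose load. Expressed as percent variation between treated and untreated diabetic rats, relative to nondiabetic controls. 4–8 rats per compound, ±SEM.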

[3] = test system: Rattus norvegicus; assay: Incremental glycemia values over baseline integrated over 30 min after glucose administration (iv) at a concentration 0.5 g/kg; type: functional; design: unit: %; summary of the method: as §1
[4] = Partition coefficient (logP); type: physicochemical; conditions: octanol/water
[5] = test system: Rattus norvegicus; assay: Percent of variation of glycemia value 30 mins after glucose administration with a peroral administration of 100 umol/kg to STZ rats; type: functional; design: unit: %
Summary of the method: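 Oral (po) dosing at 100 µmol/kg in STZ rats (male Wistar, 3 months old, 250 g, streptozotocin 35 mg/kg iv), followed by IVGTT with glucose 0.5 g/kg iv. G30 (glycemia 30 min after the glucose load) is expressed as percent variation between treated and untreated STZ rats, relative to nondiabetic controls.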

SMILES	G30 [1]	K [2]	Delta G [3]	logP [4]	G30 [5]
COc1ccccc1CN1CCN(C)CC1CC1=NCCN1 (configuration not stated)	36	53	31	–	–
c1ccc(C(CC2=NCCN2)c2ccccn2)cc1 (configuration not stated) [MIDAGLIZOLE]	121	–	32	–	–
CN1CCN(Cc2ccc(Cl)cc2Cl)C(C2=NCCN2C)C1 (configuration not stated)	75	64	24	–	–
CC(C)N1CCN(c2ccccc2)CC1C1=NCCN1 (configuration not stated)	15	60	0	–	–
CC(C)N1CCN(c2ccccc2)C(C2=NCCN2)C1 (configuration not stated)	91	102	11	–	–
C/N=C(/N)C1CN(C(C)C)CCN1C(C)C (configuration not stated)	77	62	43	–	–
CN1CCN(c2ccccc2Cl)CC1C1=NCCN1 (configuration not stated)	17	60	10	–	–
CC(C)CN1CCN(CC(C)C)C(C2=NCCN2)C1 (configuration not stated)	89	79	141	2.18	66
C=CCN1CCN(CC=C)C(C2=NCCN2)C1 (configuration not stated)	30	35	19	–	–
C1CCC(N2CCN(C3CCCC3)C(C3=NCCN3)C2)C1 (configuration not stated)	103	23	58	–	–
CC(C)CN1CCN(C)C(C2=NCCN2)C1 (configuration not stated)	21	42	40	–	–
C=C(C)CN1CCN(CC(C)C)C(C2=NCCN2)C1 (configuration not stated)	41	76	53	–	–
CN1CCN(Cc2ccccc2Cl)C(C2=NCCO2)C1 (configuration not stated)	0	0	8	–	–
c1ccc2c(c1)OCC(C1=NCCN1)O2 (configuration not stated) [IDAZOXAN]	48	79	8	–	–
C1CNC(C2CN(C(C3CC3)C3CC3)CCN2C(C2CC2)C2CC2)=N1 (configuration not stated)	89	41	24	–	–
C=CCN1CCN(CC(C)C)C(C2=NCCN2)C1 (configuration not stated)	55	61	115	1.3	23

SMILES	G30 [1]	K [2]	Delta G [3]	logP [4]	G30 [5]
c1ccc(CN2CCN(Cc3ccccc3)C(CC3=NCCN3)C2)cc1 (configuration not stated)	0	49	–	–	–
CC(C)N1CCN(C(C)C)C(CC2=NCCN2)C1 (configuration not stated)	0	79	27	–	–
C/N=C(/N)C1CN(Cc2ccccc2)CCN1Cc1ccccc1 (configuration not stated)	62	60	50	–	–
CC(C)N1CCN(C(C)C)C(C2=NCCN2)C1 (configuration not stated)	89	47	138	1.15	73
CN1CCN(Cc2ccc(Cl)cc2Cl)C(c2ncc[nH]2)C1 (configuration not stated)	14	37	0	–	–
CN1CCN(c2ccccc2)C(C2=NCCN2)C1 (configuration not stated)	28	39	6	–	–
C=C(C)CN1CCN(CC(=C)C)C(C2=NCCN2)C1 (configuration not stated)	96	117	116	1.45	0
CN1CCN(C(C2CC2)C2CC2)C(C2=NCCN2)C1 (configuration not stated)	55	47	101	–	–
CN1CCN(Cc2ccc(Cl)cc2Cl)C(C2=NCCCN2)C1 (configuration not stated)	30	38	47	–	–
N=C(N)C1CN(Cc2ccccc2)CCN1Cc1ccccc1 (configuration not stated)	65	65	55	–	–
CC(C)(C)CN1CCN(CC(C)(C)C)C(C2=NCCN2)C1 (configuration not stated)	81	67	54	–	–
CN1CCN(Cc2ccc(Cl)cc2Cl)C(CC2=NCCN2)C1 (configuration not stated)	42	91	19	–	–
CN1CCN(Cc2ccc(Cl)cc2Cl)C(C2=NCCN2)C1 (configuration not stated)	112	–	105	2.21	64
CCC(C)CN1CCN(CC(C)CC)C(C2=NCCN2)C1 (configuration not stated)	83	82	104	3.22	4.3
CC(C)CN1CCN(C)CC1C1=NCCN1 (configuration not stated)	48	55	113	–	–
